Test [1] relates to Mast/stem cell growth factor receptor Kit (Homo sapiens), P10721 [V559D,V654A]. Put plainly: Competitive binding affinity to KIT V559D/V654A double mutant (unknown origin) at 10 uM in presence of ATP relative to control. The method, boiled down:
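In vitro ATP-site competition binding assay, part of profiling against a diverse panel of 128 kinases. Each compound was tested at a single concentration of 10 µM. Kinome selectivity was summarized as S15 selectivity scores.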

The target in test [2] is Mitogen-activated protein kinase 6 (Homo sapiens, UniProt Q16659). In words: Competitive binding affinity to ERK3 (unknown origin) at 10 uM in presence of ATP relative to control.
In test [3] the target is T1, Serine/threonine-protein kinase 17A (Homo sapiens) (UniProt Q9UEE5).
T1 sequence (whole entry): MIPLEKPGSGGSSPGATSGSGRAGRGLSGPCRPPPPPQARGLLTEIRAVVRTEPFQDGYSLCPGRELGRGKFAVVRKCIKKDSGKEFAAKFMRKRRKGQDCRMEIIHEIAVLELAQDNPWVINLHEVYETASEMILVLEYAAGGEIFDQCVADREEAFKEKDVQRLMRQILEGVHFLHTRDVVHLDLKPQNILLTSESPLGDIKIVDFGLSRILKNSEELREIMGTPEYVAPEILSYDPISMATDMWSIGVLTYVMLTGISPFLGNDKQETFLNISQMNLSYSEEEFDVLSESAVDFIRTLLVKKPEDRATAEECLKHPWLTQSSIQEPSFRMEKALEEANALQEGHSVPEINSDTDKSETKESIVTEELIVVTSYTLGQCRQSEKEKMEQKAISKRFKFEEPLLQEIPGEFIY
In words: Competitive binding affinity to DRAK1 (unknown origin) at 10 uM in presence of ATP relative to control.

The subject of test [4] is T2, Receptor-type tyrosine-protein kinase FLT3 (Homo sapiens), P36888 [N841I].
T2 sequence (whole entry): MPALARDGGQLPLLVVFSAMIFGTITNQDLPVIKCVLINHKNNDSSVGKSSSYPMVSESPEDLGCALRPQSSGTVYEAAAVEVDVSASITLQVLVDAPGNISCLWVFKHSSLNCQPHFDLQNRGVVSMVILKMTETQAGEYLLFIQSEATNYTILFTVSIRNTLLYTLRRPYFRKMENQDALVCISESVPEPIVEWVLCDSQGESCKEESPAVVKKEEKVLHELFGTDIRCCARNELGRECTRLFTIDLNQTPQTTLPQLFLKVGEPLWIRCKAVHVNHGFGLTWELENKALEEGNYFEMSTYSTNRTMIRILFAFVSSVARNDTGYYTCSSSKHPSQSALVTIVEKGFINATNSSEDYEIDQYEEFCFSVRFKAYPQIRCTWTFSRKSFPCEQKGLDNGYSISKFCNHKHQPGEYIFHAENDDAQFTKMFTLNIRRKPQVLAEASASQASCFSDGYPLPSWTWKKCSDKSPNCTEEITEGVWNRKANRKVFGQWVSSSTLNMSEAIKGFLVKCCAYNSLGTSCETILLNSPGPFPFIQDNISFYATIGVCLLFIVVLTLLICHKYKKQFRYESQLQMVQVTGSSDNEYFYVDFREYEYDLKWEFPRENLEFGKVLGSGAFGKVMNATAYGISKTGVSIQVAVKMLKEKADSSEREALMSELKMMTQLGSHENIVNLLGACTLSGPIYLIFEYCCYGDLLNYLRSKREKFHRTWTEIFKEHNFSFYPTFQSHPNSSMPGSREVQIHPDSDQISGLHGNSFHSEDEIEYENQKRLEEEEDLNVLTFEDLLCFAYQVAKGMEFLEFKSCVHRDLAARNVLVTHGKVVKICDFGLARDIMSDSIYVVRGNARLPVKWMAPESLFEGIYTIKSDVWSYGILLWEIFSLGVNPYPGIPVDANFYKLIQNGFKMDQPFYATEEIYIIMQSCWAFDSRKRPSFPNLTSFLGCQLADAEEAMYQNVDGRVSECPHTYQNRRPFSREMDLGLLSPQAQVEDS
In words: Competitive binding affinity to FLT3 N841I mutant (unknown origin) at 10 uM in presence of ATP relative to control.

Test [5] has as its system eIF-2-alpha kinase GCN2 (Homo sapiens), Q9P2K8 [S808G]. In words: Competitive binding affinity to GCN2 kinase domain 2 S808G mutant (unknown origin) at 10 uM in presence of ATP relative to control. The essentials: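 In vitro ATP-site competition binding format, run as one member of a diverse 128-kinase profiling panel. Each compound was tested at a single concentration across the whole panel.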

The target of test [6] is Ribosomal protein S6 kinase alpha-4 (Homo sapiens) (UniProt O75676). Put plainly: Competitive binding affinity to RPS6KA4 kinase domain 2 (unknown origin) at 10 uM in presence of ATP relative to control.
Test [7] has as its target T3, Dual specificity mitogen-activated protein kinase kinase 4 (Homo sapiens) (UniProt P45985).
T3 sequence (whole entry): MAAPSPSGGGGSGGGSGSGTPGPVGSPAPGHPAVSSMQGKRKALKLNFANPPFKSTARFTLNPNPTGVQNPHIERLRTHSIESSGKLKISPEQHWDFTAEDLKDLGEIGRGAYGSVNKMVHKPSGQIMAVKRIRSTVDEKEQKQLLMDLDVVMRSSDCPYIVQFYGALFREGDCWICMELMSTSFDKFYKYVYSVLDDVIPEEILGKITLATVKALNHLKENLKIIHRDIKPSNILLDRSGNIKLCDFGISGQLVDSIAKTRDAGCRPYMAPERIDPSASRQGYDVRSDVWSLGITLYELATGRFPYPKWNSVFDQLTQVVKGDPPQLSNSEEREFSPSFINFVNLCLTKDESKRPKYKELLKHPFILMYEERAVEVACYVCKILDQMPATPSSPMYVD
Put plainly: Competitive binding affinity to MEK4 (unknown origin) at 10 uM in presence of ATP relative to control.

Test [8] deals with Serine/threonine-protein kinase tousled-like 2 (Homo sapiens) (UniProt Q86UE8). Put plainly: Competitive binding affinity to TLK2 (unknown origin) at 10 uM in presence of ATP relative to control.
Test [9] deals with MAP/microtubule affinity-regulating kinase 3 (Homo sapiens) (UniProt P27448). In words: Competitive binding affinity to MARK3 (unknown origin) at 10 uM in presence of ATP relative to control.
For a further test, the species on record is Homo sapiens. Put plainly: Competitive binding affinity to EGFR L747 to S752 deletion mutant, P753S mutant (unknown origin) at 10 uM in presence of ATP relative to control.

A value given as a limit tells only on which side of the number the result lay.

In general, inhibition refers to the share of the control response that was lost under treatment.

Chain of Ribosomal protein S6 kinase alpha-4 (Homo sapiens) (O75676 whole entry, looked up, the tested form may be a part): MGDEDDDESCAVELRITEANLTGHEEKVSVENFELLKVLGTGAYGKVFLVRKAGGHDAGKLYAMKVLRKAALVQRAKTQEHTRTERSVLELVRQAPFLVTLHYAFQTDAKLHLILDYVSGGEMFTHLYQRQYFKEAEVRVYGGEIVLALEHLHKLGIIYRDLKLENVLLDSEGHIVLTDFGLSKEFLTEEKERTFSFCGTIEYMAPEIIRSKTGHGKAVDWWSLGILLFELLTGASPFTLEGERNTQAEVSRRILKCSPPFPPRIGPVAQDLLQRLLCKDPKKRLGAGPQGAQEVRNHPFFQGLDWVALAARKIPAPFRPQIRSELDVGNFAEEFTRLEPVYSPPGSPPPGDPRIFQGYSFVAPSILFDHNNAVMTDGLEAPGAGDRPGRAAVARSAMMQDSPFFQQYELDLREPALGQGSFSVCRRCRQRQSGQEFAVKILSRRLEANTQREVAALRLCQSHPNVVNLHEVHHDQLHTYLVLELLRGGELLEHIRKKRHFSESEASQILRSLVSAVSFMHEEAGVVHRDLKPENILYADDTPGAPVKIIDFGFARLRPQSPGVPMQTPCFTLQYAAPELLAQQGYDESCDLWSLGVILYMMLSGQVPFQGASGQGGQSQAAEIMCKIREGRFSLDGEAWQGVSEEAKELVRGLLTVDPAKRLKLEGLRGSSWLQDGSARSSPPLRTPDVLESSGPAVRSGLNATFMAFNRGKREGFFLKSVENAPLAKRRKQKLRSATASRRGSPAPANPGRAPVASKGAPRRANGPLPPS
Chain of eIF-2-alpha kinase GCN2 (Homo sapiens), Q9P2K8 [S808G] (Q9P2K8 whole entry S808G, the tested form may be a part): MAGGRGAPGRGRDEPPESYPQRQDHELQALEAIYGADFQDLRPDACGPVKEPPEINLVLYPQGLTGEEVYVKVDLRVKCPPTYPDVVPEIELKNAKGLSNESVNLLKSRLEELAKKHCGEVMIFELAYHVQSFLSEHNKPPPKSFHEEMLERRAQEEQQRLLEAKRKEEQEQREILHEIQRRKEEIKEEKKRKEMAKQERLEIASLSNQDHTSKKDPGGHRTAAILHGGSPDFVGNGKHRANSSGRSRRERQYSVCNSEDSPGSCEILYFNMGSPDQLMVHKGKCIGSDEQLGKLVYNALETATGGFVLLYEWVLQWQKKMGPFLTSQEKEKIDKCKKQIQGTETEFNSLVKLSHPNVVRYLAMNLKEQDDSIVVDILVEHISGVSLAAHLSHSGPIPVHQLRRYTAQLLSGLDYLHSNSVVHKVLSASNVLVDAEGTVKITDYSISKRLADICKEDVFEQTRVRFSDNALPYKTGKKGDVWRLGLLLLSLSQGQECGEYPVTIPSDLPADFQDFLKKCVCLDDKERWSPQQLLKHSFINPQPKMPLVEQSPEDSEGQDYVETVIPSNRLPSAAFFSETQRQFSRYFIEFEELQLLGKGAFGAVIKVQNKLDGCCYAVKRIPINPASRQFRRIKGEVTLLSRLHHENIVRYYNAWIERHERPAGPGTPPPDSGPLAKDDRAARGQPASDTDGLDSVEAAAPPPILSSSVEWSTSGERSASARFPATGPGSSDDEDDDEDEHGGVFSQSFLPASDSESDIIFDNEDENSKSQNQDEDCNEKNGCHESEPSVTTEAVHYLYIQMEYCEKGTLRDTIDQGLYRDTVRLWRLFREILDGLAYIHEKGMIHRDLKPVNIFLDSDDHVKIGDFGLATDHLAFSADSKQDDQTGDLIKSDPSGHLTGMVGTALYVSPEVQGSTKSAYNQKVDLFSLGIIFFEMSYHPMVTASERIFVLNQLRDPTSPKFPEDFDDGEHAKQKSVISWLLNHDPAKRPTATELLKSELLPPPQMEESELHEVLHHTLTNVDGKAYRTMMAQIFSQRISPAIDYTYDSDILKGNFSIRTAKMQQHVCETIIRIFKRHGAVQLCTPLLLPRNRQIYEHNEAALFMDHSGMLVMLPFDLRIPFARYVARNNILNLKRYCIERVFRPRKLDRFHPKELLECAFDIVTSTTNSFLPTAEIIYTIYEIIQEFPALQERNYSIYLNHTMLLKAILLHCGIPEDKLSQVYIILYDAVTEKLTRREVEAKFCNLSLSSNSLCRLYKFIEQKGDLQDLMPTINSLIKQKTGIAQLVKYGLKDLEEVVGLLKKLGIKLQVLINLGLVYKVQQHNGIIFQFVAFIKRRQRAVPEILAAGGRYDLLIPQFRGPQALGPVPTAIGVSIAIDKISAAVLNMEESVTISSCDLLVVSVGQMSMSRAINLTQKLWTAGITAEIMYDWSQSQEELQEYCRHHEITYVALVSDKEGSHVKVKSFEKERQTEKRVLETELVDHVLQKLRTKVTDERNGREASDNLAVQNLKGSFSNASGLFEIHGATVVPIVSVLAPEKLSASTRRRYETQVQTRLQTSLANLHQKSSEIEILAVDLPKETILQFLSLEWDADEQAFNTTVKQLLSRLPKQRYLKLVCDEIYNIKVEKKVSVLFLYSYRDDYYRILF
Chain of Serine/threonine-protein kinase tousled-like 2 (Homo sapiens) (Q86UE8 whole entry, looked up): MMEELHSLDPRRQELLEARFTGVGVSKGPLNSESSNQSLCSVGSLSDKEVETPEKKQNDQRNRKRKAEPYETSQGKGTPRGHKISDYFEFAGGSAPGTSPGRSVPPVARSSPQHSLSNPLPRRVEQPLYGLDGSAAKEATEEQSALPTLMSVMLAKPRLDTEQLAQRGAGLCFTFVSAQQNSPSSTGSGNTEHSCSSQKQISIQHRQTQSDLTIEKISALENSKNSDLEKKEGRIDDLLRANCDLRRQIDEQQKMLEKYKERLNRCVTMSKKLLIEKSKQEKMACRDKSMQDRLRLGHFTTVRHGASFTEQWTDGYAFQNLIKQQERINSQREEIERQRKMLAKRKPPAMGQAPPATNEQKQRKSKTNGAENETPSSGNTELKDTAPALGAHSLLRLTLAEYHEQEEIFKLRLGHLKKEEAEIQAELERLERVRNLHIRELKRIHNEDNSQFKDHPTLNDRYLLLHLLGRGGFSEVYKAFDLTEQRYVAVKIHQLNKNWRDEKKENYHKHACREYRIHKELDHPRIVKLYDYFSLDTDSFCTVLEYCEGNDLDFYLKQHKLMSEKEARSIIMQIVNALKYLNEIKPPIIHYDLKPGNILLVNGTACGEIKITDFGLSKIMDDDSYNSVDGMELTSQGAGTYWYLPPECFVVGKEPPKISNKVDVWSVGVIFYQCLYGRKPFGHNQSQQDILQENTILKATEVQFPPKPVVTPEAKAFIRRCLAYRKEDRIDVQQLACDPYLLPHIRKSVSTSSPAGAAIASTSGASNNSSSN
Chain of Mitogen-activated protein kinase 6 (Q16659 whole entry): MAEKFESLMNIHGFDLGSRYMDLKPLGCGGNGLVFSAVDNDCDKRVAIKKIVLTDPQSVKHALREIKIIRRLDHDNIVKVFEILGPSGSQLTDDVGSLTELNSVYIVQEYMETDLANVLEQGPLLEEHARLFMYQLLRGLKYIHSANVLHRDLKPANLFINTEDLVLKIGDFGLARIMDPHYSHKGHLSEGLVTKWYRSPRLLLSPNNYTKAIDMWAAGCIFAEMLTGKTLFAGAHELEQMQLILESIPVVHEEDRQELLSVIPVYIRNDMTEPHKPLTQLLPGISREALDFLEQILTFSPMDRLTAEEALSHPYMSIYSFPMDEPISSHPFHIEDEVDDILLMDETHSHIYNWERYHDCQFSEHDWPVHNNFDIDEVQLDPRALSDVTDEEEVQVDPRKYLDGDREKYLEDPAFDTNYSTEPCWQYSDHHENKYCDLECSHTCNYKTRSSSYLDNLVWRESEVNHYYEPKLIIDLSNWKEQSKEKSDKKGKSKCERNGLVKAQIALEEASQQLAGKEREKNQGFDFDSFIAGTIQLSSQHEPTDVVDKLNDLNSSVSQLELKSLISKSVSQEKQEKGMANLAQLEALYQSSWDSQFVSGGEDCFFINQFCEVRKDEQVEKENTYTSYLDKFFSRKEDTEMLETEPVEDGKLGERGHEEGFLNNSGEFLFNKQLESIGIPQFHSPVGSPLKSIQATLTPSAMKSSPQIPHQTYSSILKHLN
Chain of Mast/stem cell growth factor receptor Kit (Homo sapiens), P10721 [V559D,V654A] (P10721 whole entry V559D/V654A): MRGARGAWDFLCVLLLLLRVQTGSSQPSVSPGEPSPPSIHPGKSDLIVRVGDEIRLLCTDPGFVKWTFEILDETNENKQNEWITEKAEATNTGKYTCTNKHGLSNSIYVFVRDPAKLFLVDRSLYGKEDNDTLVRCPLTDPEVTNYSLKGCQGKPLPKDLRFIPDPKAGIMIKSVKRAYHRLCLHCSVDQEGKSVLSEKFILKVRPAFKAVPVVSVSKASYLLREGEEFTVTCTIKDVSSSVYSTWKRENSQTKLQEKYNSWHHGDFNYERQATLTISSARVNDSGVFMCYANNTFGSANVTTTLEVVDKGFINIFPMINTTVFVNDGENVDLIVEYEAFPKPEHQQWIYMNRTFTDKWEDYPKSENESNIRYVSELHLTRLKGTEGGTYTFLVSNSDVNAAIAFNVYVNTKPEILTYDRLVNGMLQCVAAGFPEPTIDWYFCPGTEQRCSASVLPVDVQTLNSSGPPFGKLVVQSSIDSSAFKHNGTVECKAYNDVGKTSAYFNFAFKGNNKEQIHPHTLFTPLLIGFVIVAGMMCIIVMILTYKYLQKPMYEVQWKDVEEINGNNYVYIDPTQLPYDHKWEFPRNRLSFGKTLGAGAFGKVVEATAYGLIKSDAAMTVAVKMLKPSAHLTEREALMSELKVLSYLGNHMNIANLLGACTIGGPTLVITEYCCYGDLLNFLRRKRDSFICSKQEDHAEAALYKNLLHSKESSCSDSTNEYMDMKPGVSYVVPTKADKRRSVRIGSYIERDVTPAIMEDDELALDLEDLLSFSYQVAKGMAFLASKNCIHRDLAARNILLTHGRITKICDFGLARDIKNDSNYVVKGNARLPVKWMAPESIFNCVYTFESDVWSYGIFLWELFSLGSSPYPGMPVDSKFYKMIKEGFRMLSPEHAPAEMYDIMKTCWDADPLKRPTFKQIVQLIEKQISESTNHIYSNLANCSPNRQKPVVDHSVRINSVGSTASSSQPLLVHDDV

`O[C@H]1CC[C@H](Nc2nccc(-n3ccc4ccccc43)n2)CC1`: the inhibition in test [1] was 64%; in [2], 99%; in [3], 98%; in test [4], less than 50%; in test [5], 83%; in [6], less than 50%. The inhibition was 97% in test [7], less than 50% in [8], less than 50% in test [9] and less than 50% in the test listed under Homo sapiens.
Consider `O[C@H]1CC[C@H](Nc2nccc(-n3nnc4ccccc43)n2)CC1`, for which the inhibition in test [1] came to 67%; in [2] it was 100%; in test [3], 100%; in test [4], 98%; in test [5] it was 99%; in [6], 94%. Besides, the inhibition in test [7] was 99%; in test [8], less than 50%; in test [9], less than 50%; in the test filed under Homo sapiens, less than 50%.
On to `CS(=O)(=O)CCCOc1cccc2c1ccn2-c1ccnc(N[C@H]2CC[C@H](C(=O)N3CCC(O)CC3)CC2)n1`, for which the inhibition in [2], in test [3], in test [5] and in test [7] was greater than 85% in each case.
Consider `O[C@H]1CC[C@H](Nc2nccc(-n3ncc4ccccc43)n2)CC1`, for which the inhibition is 87% in test [1]; 100% in test [2]; 99% in [3]; 97% in [4]; 100% in [5]; less than 50% in [6]. Also, the inhibition in [7] is 99%; in test [8] it was less than 50%; in test [9], less than 50%; in the test listed under Homo sapiens, less than 50%.
As to `O[C@H]1CC[C@H](Nc2nccc(-c3n[nH]c4ccccc34)n2)CC1`, the inhibition is 82% in test [1]; 100% in test [4]; 100% in [5]; 96% in test [8]; less than 50% in the test listed under Homo sapiens.

Source of the values: ChEMBL document CHEMBL2424622, “Development of amino-pyrimidine inhibitors of c-Jun N-terminal kinase (JNK): kinase profiling guided optimization of a 1,2,3-benzotriazole lead” (Bioorg Med Chem Lett, 2013).
